From article PMC10238757 (Pharmacology Research & Perspectives, 2023)

What was measured:
healthy participants [1] = experiment: Safety pooled across study parts; assay type: in vivo, human
Summary of the method: (§1)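 AEs in healthy participants given oral test compound or placebo, recorded with grade and relation to treatment. Laboratory analyses, clinical parameters and suicidality were also monitored. Observation ran 360 h after dosing. Summaries were descriptive, with no formal statistics; parts 1–2 blinded and placebo-controlled, part 3 open-label.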

Multiple ascending dose = assay type: in vivo, human; conditions: for half-life / AUC(0-t) / Cmax / concentration at 24 h / Tmax / concentration at 168 h: human, plasma, oral; for Cmax: C max; for Cmax / concentration at 24 h / concentration at 168 h: ng/mL GM (%CVb); for concentration at 24 h / concentration at 168 h: C trough; for Tmax: t max, h median (range)
Summary of the method: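 Healthy participants, double-blind and placebo-controlled, cohorts of 10 randomized 7:3. Oral doses after a moderate-fat meal: 25–100 mg QD for 14 days (18 days at top dose), or 500 mg QW ×3. Trough taken pre-dose at end of interval (24 h QD, 168 h QW). Plasma followed to 360 h; LLOQ 10 ng/mL. Non-compartmental PK; accumulation ratios Day 14, 15 or 18 vs Day 1; geometric means with CVb.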

rats = experiment: Dose ranging and good laboratory practice toxicology studies in rats; assay type: in vivo
healthy participants [2] = experiment: Safety and tolerability, relative bioavailability and food effect; assay type: in vivo, human
Summary of the method: as §1

Q: For `C=C(C)[C@@H]1CC[C@]2(NCCN3CCS(=O)(=O)CC3)CC[C@]3(C)[C@H](CC[C@@H]4[C@@]5(C)CC=C(C6=CC[C@@](COc7ncccc7C#N)(C(=O)O)CC6)C(C)(C)[C@@H]5CC[C@]43C)[C@@H]12` [GSK'937], which “severity of all AEs in participants receiving GSK'937” value (healthy participants [1]; all study parts) is on record?
A: grade 1 or 2

Q: What about the “dry skin among AEs attributable to GSK'937” value (healthy participants [1]; parts 1 and 2, 1/17) of the same molecule?
A: 6%

Q: And the “headache among AEs attributable to GSK'937” value (healthy participants [1]; parts 1 and 2, 2/17)?
A: 12%

Q: And the “Gastrointestinal disorders among GSK'937 recipients” value (healthy participants [1]; parts 1 and 2, 13/64)?
A: 20%

Q: What about the “GI disorders among AEs attributable to GSK'937” value (healthy participants [1]; parts 1 and 2, 14/17) of the same molecule?
A: 82%

Q: What about the “Accumulation ratio of C trough GM (%CVb)” value (Multiple ascending dose; 25 mg QD, Day 14/Day 1) of the same molecule?
A: 6.58 (31.4)

Q: And the “Accumulation ratio of C trough GM (%CVb)” value (Multiple ascending dose; 50 mg QD, Day 14/Day 1)?
A: 5.25 (35.7)

Q: What about the “Accumulation ratio of C trough GM (%CVb)” value (Multiple ascending dose; 100 mg QD, Day 18/Day 1) of the same molecule?
A: 9.39 (72.5)

Q: And the “accumulation in exposure following repeat dosing” value (Multiple ascending dose; 500 mg QW (weekly))?
A: ~ 1.7 fold

Q: And the “Accumulation ratio of AUC0-t GM (%CVb)” value (Multiple ascending dose; 500 mg QW, Day 15/Day 1)?
A: 1.76 (27.0)

Q: And the “Accumulation ratio of C max GM (%CVb)” value (Multiple ascending dose; 500 mg QW, Day 15/Day 1)?
A: 1.68 (26.9)

Q: What about the “Accumulation ratio of C trough GM (%CVb)” value (Multiple ascending dose; 500 mg QW, Day 15/Day 1) of the same molecule?
A: 1.82 (33.8)

Q: What about the “time after final dose at which still detectable” value (Multiple ascending dose; all part 2 participants) of the same molecule?
A: 360 h

Q: And the half-life (Multiple ascending dose)?
A: 72.2 to 85.8 h

Q: What about the AUC(0-t) (Multiple ascending dose; 25 mg) of the same molecule?
A: 1890 ng·h/mL

Q: And the half-life (Multiple ascending dose; 25 mg)?
A: 85.8 h

Q: And the Cmax (Multiple ascending dose; 25 mg, 25 mg QD, Day 1)?
A: 132 ng/mL

Q: What about the Cmax (Multiple ascending dose; 25 mg, 25 mg QD, Day 14) of the same molecule?
A: 766 ng/mL

Q: What about the concentration at 24 h (Multiple ascending dose; 25 mg, 25 mg QD, Day 1, 24 h) of the same molecule?
A: 89.3 ng/mL

Q: What about the concentration at 24 h (Multiple ascending dose; 25 mg, 25 mg QD, Day 14, 24 h) of the same molecule?
A: 588 ng/mL

Q: And the Tmax (Multiple ascending dose; 25 mg, 25 mg QD, Day 1)?
A: 9 h

Q: And the Tmax (Multiple ascending dose; 25 mg, 25 mg QD, Day 14)?
A: 6.95 h

Q: What about the AUC(0-t) (Multiple ascending dose; 50 mg) of the same molecule?
A: 3560 ng·h/mL

Q: And the half-life (Multiple ascending dose; 50 mg)?
A: 72.2 h

Q: What about the Cmax (Multiple ascending dose; 50 mg, 50 mg QD, Day 1) of the same molecule?
A: 232 ng/mL

Q: What about the Cmax (Multiple ascending dose; 50 mg, 50 mg QD, Day 14) of the same molecule?
A: 1150 ng/mL

Q: What about the concentration at 24 h (Multiple ascending dose; 50 mg, 50 mg QD, Day 1, 24 h) of the same molecule?
A: 189 ng/mL

Q: And the concentration at 24 h (Multiple ascending dose; 50 mg, 50 mg QD, Day 14, 24 h)?
A: 990 ng/mL

Q: And the Tmax (Multiple ascending dose; 50 mg, 50 mg QD, Day 1)?
A: 8 h

Q: And the Tmax (Multiple ascending dose; 50 mg, 50 mg QD, Day 14)?
A: 7.03 h

Q: And the AUC(0-t) (Multiple ascending dose; 100 mg)?
A: 5890 ng·h/mL

Q: And the half-life (Multiple ascending dose; 100 mg)?
A: 78.5 h

Q: And the Cmax (Multiple ascending dose; 100 mg, 100 mg QD, Day 1)?
A: 375 ng/mL

Q: And the Cmax (Multiple ascending dose; 100 mg, 100 mg QD, Day 14)?
A: 2680 ng/mL

Q: And the Cmax (Multiple ascending dose; 100 mg, 100 mg QD, Day 18)?
A: 2750 ng/mL

Q: And the concentration at 24 h (Multiple ascending dose; 100 mg, 100 mg QD, Day 1, 24 h)?
A: 272 ng/mL

Q: What about the concentration at 24 h (Multiple ascending dose; 100 mg, 100 mg QD, Day 14, 24 h) of the same molecule?
A: 2420 ng/mL

Q: What about the concentration at 24 h (Multiple ascending dose; 100 mg, 100 mg QD, Day 18, 24 h) of the same molecule?
A: 2460 ng/mL

Q: And the Tmax (Multiple ascending dose; 100 mg, 100 mg QD, Day 1)?
A: 9 h

Q: And the Tmax (Multiple ascending dose; 100 mg, 100 mg QD, Day 14)?
A: 7.49 h

Q: What about the Tmax (Multiple ascending dose; 100 mg, 100 mg QD, Day 18) of the same molecule?
A: 9.01 h

Q: And the half-life (Multiple ascending dose; 500 mg)?
A: 74.5 h

Q: What about the Cmax (Multiple ascending dose; 500 mg, 500 mg QW, Day 1) of the same molecule?
A: 1110 ng/mL

Q: What about the Cmax (Multiple ascending dose; 500 mg, 500 mg QW, Day 8) of the same molecule?
A: 2320 ng/mL

Q: And the Cmax (Multiple ascending dose; 500 mg, 500 mg QW, Day 15)?
A: 1860 ng/mL

Q: And the concentration at 168 h (Multiple ascending dose; 500 mg, 500 mg QW, Day 1, 168 h)?
A: 251 ng/mL

Q: And the concentration at 168 h (Multiple ascending dose; 500 mg, 500 mg QW, Day 8, 168 h)?
A: 498 ng/mL

Q: What about the concentration at 168 h (Multiple ascending dose; 500 mg, 500 mg QW, Day 15, 168 h) of the same molecule?
A: 455 ng/mL

Q: And the Tmax (Multiple ascending dose; 500 mg, 500 mg QW, Day 1)?
A: 9.88 h

Q: And the Tmax (Multiple ascending dose; 500 mg, 500 mg QW, Day 8)?
A: 10 h

Q: What about the Tmax (Multiple ascending dose; 500 mg, 500 mg QW, Day 15) of the same molecule?
A: 10 h

Q: What about the “no observed adverse effect level” value (rats) of the same molecule?
A: 10 mg/kg/day

Q: What about the “Abdominal pain, n occurrences (% of cohort)” value (“Abdominal pain … (% of cohort)” below) (healthy participants [2]; 100 mg PiB fed, N=15) of the same molecule?
A: 0

Q: And the “All-cause AEs Grade 2, n occurrences (% of cohort)” value (healthy participants [2]; 100 mg PiB fed, N=15)?
A: 0

Q: And the “All-cause AEs Grade 3/4, n occurrences (% of cohort)” value (healthy participants [2]; 100 mg PiB fed, N=15)?
A: 0

Q: What about the “All-cause AEs, n occurrences (% of cohort)” value (healthy participants [2]; 100 mg PiB fed, N=15) of the same molecule?
A: 2 (13)

Q: What about the “Constipation, n occurrences (% of cohort)” value (“Constipation … (% of cohort)” below) (healthy participants [2]; 100 mg PiB fed, N=15) of the same molecule?
A: 0

Q: And the “Diarrhea, n occurrences (% of cohort)” value (healthy participants [2]; 100 mg PiB fed, N=15)?
A: 0

Q: And the “Drug-related AEs Grade 2, n occurrences (% of cohort)” value (healthy participants [2]; 100 mg PiB fed, N=15)?
A: 0

Q: And the “Drug-related AEs Grade 3/4, n occurrences (% of cohort)” value (healthy participants [2]; 100 mg PiB fed, N=15)?
A: 0

Q: What about the “Drug-related AEs, n occurrences (% of cohort)” value (healthy participants [2]; 100 mg PiB fed, N=15) of the same molecule?
A: 0

Q: And the “Headache, n occurrences (% of cohort)” value (healthy participants [2]; 100 mg PiB fed, N=15)?
A: 0

Q: And the “MDSD, n occurrences (% of cohort)” value (healthy participants [2]; 100 mg PiB fed, N=15)?
A: 0

Q: And the “Abdominal pain … (% of cohort)” value (healthy participants [2]; 100 mg tablet fasted, N=15)?
A: 0

Q: What about the “All-cause AEs Grade 2, n occurrences (% of cohort)” value (healthy participants [2]; 100 mg tablet fasted, N=15) of the same molecule?
A: 2 (13)

Q: What about the “All-cause AEs Grade 3/4, n occurrences (% of cohort)” value (healthy participants [2]; 100 mg tablet fasted, N=15) of the same molecule?
A: 0

Q: What about the “All-cause AEs, n occurrences (% of cohort)” value (healthy participants [2]; 100 mg tablet fasted, N=15) of the same molecule?
A: 7 (40)

Q: What about the “Constipation … (% of cohort)” value (healthy participants [2]; 100 mg tablet fasted, N=15) of the same molecule?
A: 0

Q: What about the “Diarrhea, n occurrences (% of cohort)” value (healthy participants [2]; 100 mg tablet fasted, N=15) of the same molecule?
A: 0

Q: What about the “Drug-related AEs Grade 2, n occurrences (% of cohort)” value (healthy participants [2]; 100 mg tablet fasted, N=15) of the same molecule?
A: 0

Q: And the “Drug-related AEs Grade 3/4, n occurrences (% of cohort)” value (healthy participants [2]; 100 mg tablet fasted, N=15)?
A: 0

Q: And the “Drug-related AEs, n occurrences (% of cohort)” value (healthy participants [2]; 100 mg tablet fasted, N=15)?
A: 0

Q: What about the “Headache, n occurrences (% of cohort)” value (healthy participants [2]; 100 mg tablet fasted, N=15) of the same molecule?
A: 2 (13)

Q: And the “MDSD, n occurrences (% of cohort)” value (healthy participants [2]; 100 mg tablet fasted, N=15)?
A: 0

Q: And the “Abdominal pain … (% of cohort)” value (healthy participants [2]; 100 mg tablet fed, N=17)?
A: 0

Q: What about the “All-cause AEs Grade 2, n occurrences (% of cohort)” value (healthy participants [2]; 100 mg tablet fed, N=17) of the same molecule?
A: 3 (12)

Q: And the “All-cause AEs Grade 3/4, n occurrences (% of cohort)” value (healthy participants [2]; 100 mg tablet fed, N=17)?
A: 0

Q: What about the “All-cause AEs, n occurrences (% of cohort)” value (healthy participants [2]; 100 mg tablet fed, N=17) of the same molecule?
A: 7 (24)

Q: What about the “Constipation … (% of cohort)” value (healthy participants [2]; 100 mg tablet fed, N=17) of the same molecule?
A: 0

Q: And the “Diarrhea, n occurrences (% of cohort)” value (healthy participants [2]; 100 mg tablet fed, N=17)?
A: 0

Q: And the “Drug-related AEs Grade 2, n occurrences (% of cohort)” value (healthy participants [2]; 100 mg tablet fed, N=17)?
A: 0

Q: What about the “Drug-related AEs Grade 3/4, n occurrences (% of cohort)” value (healthy participants [2]; 100 mg tablet fed, N=17) of the same molecule?
A: 0

Q: And the “Drug-related AEs, n occurrences (% of cohort)” value (healthy participants [2]; 100 mg tablet fed, N=17)?
A: 0

Q: What about the “Headache, n occurrences (% of cohort)” value (healthy participants [2]; 100 mg tablet fed, N=17) of the same molecule?
A: 2 (12)

Q: What about the “MDSD, n occurrences (% of cohort)” value (healthy participants [2]; 100 mg tablet fed, N=17) of the same molecule?
A: 0

Q: And the “AEs considered drug- or treatment-related” value (healthy participants [2]; part 3)?
A: None

Q: And the “changes in laboratory analyses, clinical parameters, or suicidality” value (healthy participants [2]; part 3)?
A: No significant changes

Q: And the “deaths or SAEs” value (healthy participants [2]; part 3)?
A: No deaths or SAEs occurred

Q: And the “participants reporting AEs, n of 17” value (healthy participants [2]; part 3 (41%))?
A: 7
